Reference: the M2OR odorant receptor database
Numbering of substitutions follows the chain as printed.

What follows are compounds tested against T1, OR2W1 (Homo sapiens) (UniProt Q9Y3N9). Details: stereoisomer not certain.
T1 sequence (whole entry): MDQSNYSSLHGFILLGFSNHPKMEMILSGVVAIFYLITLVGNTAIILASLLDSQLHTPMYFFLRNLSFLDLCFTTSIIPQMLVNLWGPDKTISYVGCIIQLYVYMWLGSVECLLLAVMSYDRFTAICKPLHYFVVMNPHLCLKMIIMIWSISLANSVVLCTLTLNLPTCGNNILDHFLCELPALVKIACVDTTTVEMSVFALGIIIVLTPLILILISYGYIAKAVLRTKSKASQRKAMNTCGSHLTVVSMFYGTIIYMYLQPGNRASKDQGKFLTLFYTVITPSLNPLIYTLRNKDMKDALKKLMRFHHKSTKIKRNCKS
Outline: (§1)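 Values were gathered from published papers (main text and supplementary material), with extra details requested from the original authors when needed, and checked for typos and inconsistencies. Each receptor–molecule pair is called responsive (active) if the original authors judged the measured signal statistically different from baseline, and non-responsive (inactive) otherwise. Assay methods varied by source, often transient mammalian cell-line luciferase assays. Recorded details include cell line, G-protein, co-transfected protein and tags.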

SMILES | odorant receptor agonist call
CCC1CCC(=O)O1 (stereo not given) | inactive
SCc1ccco1 | active
C=CCc1ccccc1 | inactive
C=CCOC(=O)Cc1ccccc1 | active
C=CCc1ccc(OC)cc1 | active
O=Cc1ccc2c(c1)OCO2 | active
Cc1ccccc1O | inactive
CSSC | inactive
Cc1c([N+](=O)[O-])c(C)c([N+](=O)[O-])c(C(C)(C)C)c1[N+](=O)[O-] | inactive
O=c1cc(O)c2ccccc2o1 | inactive
C=CCSSCC=C | inactive
CCOC(=O)Cc1ccccc1 | active
Cc1ccc(O)c(C)c1 | inactive
O=Cc1ccco1 | inactive
COc1ccc(C=O)cc1 | active
SCc1ccccc1 | active
OCc1ccco1 | active
O=C(O)Cc1ccccc1 | inactive
NCC(=O)c1ccccc1 | inactive

These compounds were tested on T2, OR2W1. Details: stereoisomer not certain.
T2 sequence (whole entry): T1 sequence (whole entry) with D296N
Outline: as §1

SMILES | odorant receptor agonist call
SCc1ccco1 | active
C=CCc1ccc(OC)cc1 | active
O=Cc1ccc2c(c1)OCO2 | active
C=CCSSCC=C | active
CCOC(=O)Cc1ccccc1 | active
COc1ccc(C=O)cc1 | active
SCc1ccccc1 | active
OCc1ccco1 | active

The compounds below were run on T3, OR2W1. Details: stereoisomer not certain.
T3 sequence (whole entry): T1 sequence (whole entry) with M81V
Outline: as §1

SMILES | odorant receptor agonist call
SCc1ccco1 | active
C=CCc1ccc(OC)cc1 | active
O=Cc1ccc2c(c1)OCO2 | active
C=CCSSCC=C | active
CCOC(=O)Cc1ccccc1 | active
COc1ccc(C=O)cc1 | active
SCc1ccccc1 | active
OCc1ccco1 | inactive

These compounds were tested against T4, OR2W3 (Homo sapiens) (UniProt Q7Z3T1). Details: stereoisomer not certain.
T4 sequence (whole entry): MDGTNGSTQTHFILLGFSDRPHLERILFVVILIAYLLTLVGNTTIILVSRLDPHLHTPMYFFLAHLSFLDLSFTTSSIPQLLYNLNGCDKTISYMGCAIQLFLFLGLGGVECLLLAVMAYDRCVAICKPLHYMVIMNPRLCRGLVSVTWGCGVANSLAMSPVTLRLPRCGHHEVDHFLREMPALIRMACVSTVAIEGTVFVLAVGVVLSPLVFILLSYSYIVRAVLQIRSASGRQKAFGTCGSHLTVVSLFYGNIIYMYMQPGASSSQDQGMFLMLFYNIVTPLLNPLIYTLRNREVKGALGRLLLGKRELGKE
Outline: as §1

SMILES | odorant receptor agonist call
C=CCOC(=O)Cc1ccccc1 | inactive
Cc1cccc(C)c1 | inactive
Cc1c([N+](=O)[O-])c(C)c([N+](=O)[O-])c(C(C)(C)C)c1[N+](=O)[O-] | inactive
COc1ccc(C=O)cc1 | inactive

Each compound was assayed against T5, OR3A1 (Homo sapiens) (UniProt P47881). Details: stereoisomer not certain.
T5 sequence (whole entry): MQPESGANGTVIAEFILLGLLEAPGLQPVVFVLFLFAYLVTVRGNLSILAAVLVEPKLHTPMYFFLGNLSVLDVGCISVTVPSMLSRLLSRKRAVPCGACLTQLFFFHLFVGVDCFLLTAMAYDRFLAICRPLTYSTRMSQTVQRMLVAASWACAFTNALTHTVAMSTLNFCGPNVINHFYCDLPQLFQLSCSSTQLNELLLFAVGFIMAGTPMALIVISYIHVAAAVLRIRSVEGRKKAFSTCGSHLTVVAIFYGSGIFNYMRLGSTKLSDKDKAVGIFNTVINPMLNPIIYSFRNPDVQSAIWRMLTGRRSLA
Outline: as §1

SMILES | odorant receptor agonist call
C=CCc1ccc2c(c1)OCO2 | inactive
C=CCOC(=O)Cc1ccccc1 | inactive
O=Cc1ccc2c(c1)OCO2 | inactive
Cc1c([N+](=O)[O-])c(C)c([N+](=O)[O-])c(C(C)(C)C)c1[N+](=O)[O-] | inactive
CC(=O)C=Cc1ccc2c(c1)OCO2 | active
CC(C=O)Cc1ccc2c(c1)OCO2 (stereo not given) | active
